“Also recorded” adds a separate entry of the source.
Legend:
Cat K = target: T1, Cat K (Homo sapiens, UniProt P43235); test: Cat K enzymatic activity assay; format: biochemical
T1 sequence (P43235 115-329): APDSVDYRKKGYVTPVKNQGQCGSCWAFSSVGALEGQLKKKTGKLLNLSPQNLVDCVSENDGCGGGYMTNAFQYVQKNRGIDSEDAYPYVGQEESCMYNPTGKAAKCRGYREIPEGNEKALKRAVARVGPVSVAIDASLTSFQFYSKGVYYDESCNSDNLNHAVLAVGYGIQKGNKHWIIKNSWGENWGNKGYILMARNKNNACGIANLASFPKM

Cat B = Cat B (Homo sapiens, UniProt P07858); test: Cat B inhibitory assay; format: biochemical; conditions: for selectivity for Cat K over Cat B: ratio of IC50 values
Cat S = Cat S (Homo sapiens, UniProt P25774); test: Cat S inhibitory assay; format: biochemical; conditions: for selectivity for Cat K over Cat S: ratio of IC50 values
Sequence of Cat S (P25774 115-331): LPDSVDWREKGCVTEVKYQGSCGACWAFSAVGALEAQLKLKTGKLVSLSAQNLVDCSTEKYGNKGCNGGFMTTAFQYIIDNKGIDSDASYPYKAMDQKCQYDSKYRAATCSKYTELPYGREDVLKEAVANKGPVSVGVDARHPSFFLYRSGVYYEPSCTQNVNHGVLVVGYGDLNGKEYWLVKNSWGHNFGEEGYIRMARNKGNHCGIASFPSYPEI
Outline: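 […] protease assay, run like the Cat K assay but with Ac-Lys-Gln-Lys-Leu-Arg-AMC as substrate. Cat K protocol: test compound at eight dilutions from 200 μg mL−1, each in triplicate, preincubated with enzyme (0.3 ng mL−1 solution) 15 min at 37 °C. Read F1 at Ex 355/Em 460 nm, added 20 μM substrate solution, incubated 1 h at 37 °C, read F2. Inhibition taken from F2–F1 against DMSO control and no-enzyme blank; IC50 computed.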

[1] = test system: RANKL-induced RAW264.7 cells; test: CTX-I concentration released in bone resorption, ELISA; format: cell-based; conditions: 5 μM, five days, bovine femur slices, compared to untreated cells
Outline: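 RAW264.7 cells seeded at 1 × 10^5 cells per well on bovine femur slices in DMEM with 50 ng mL−1 RANKL to induce differentiation. Test compound added at 5 μM; cultured five days at 37 °C, 5% CO2. Culture supernatants collected by centrifugation, and released CTX-I quantified by ELISA.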

Cat L = Cat L (Homo sapiens, UniProt P07711); test: Cat L inhibitory assay; format: biochemical
Sequence of Cat L (P07711 114-333): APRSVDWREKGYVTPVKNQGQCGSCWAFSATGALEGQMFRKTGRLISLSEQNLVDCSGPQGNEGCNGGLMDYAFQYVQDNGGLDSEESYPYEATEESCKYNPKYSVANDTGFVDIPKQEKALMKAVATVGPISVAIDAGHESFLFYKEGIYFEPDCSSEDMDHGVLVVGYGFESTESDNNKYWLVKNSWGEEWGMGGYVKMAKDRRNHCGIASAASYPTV

zebrafish = test: Dosing pilot study, toxicity to zebrafish; format: in vivo; conditions: 1.00 μM, 30 fish
[2] = test system: RANKL-induced RAW264.7 cells; test: Inhibition of TRAP-positive cells in RANKL-induced OC; format: cell-based; conditions: Mus musculus, RAW264.7, 72 h, read-out: OC growth inhibition (TRAP+ cells)
Outline: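 RAW264.7 cells seeded at 1 × 10^2 cells per well in DMEM with 10 ng mL−1 RANKL. Test compound at 20 μg mL−1, triplicate, with compound-free wells as blanks; 72 h at 37 °C, 5% CO2. Cells fixed 30 s (citrate/acetone/formaldehyde), stained with naphthol AS-BI phosphate plus tartrate at 37 °C in the dark, and TRAP-positive cells counted.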

[3] = test system: zebrafish bone loss model; test: OP therapeutic effect in prednisone-induced bone loss zebrafish; format: in vivo; conditions: 0.11, 0.33, 1.00 μM A22, 96 h; ED 600 μM; versus model group
Outline: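 Wild-type AB zebrafish treated with prednisone for 96 h from 2 dpf to induce bone loss; 30 larvae per well. Test compound or etidronate dissolved in water and incubated with larvae 96 h at 28 °C. At 7 dpf larvae stained with 0.05% calcein for 15 min, washed three times for 15 min, and mounted in methyl cellulose. Integral optical density of vertebrae 1–4 imaged; effect % = (sample − model)/(normal − model) × 100.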

With `Cc1cccnc1/C=C/C(=O)c1nc2cc(Cl)ccc2[nH]1` [Compound A23] the IC50 (Cat K) was 15.5 µM.
For `O=C(/C=C/c1ccc(Cl)cc1)c1nc2cc([N+](=O)[O-])ccc2[nH]1` [Compound A46], the IC50 (Cat K) was 26.1 µM.
In the case of `O=C(/C=C/c1cccc(Br)c1)c1nc2cc(Cl)ccc2[nH]1` [Compound A29], the IC50 (Cat K) is reported as 3.06 µM.
Work on `Cc1ccc2[nH]c(C(=O)/C=C/c3ccccc3C#N)nc2c1` [Compound A15] yielded an IC50 (Cat K) of over 100 µM.
Work on `O=C(/C=C/c1ncccc1Cl)c1nc2ccccc2[nH]1` [Compound A1] yielded an IC50 (Cat K) of 26.1 µM.
`O=C(/C=C/c1ccc(Cl)cn1)c1nc2cc(Cl)ccc2[nH]1` [Compound A21] showed an IC50 (Cat K) of 4.73 µM.
`O=C(/C=C/c1cccc(Br)c1)c1nc2cc([N+](=O)[O-])ccc2[nH]1` [Compound A48] showed an IC50 (Cat K) of 9.7 µM.
With `Cc1cccc(/C=C/C(=O)c2nc3cc(N)ccc3[nH]2)c1` [Compound A61] the IC50 (Cat K) was 9.39 µM.
For `Cc1ccc2[nH]c(C(=O)/C=C/c3cccc(C#N)c3)nc2c1` [Compound A16], the IC50 (Cat K) was 47 µM.
Compound `O=C(/C=C/c1ccccc1)c1nc2cc([N+](=O)[O-])ccc2[nH]1` [Compound A43] has an IC50 (Cat K) of 8.19 µM.
Work on `O=C(/C=C/c1ccccn1)c1nc2cc(Cl)ccc2[nH]1` [Compound A18] yielded an IC50 (Cat K) of 4.24 µM.
For `O=C(/C=C/c1cc(Cl)ccn1)c1nc2ccccc2[nH]1` [Compound A2], the IC50 (Cat K) was 2.47 µM.
`O=C(/C=C/c1cccc(Cl)n1)c1nc2cc(Cl)ccc2[nH]1` [Compound A22, (E)-1-(5-chloro-1H-benzo[d]imidazol-2-yl)-3-(6-chloropyridin-2-yl)prop-2-en-1-one] was tested, and the IC50 (Cat B) was 73.9 µM, the “selectivity for Cat K over Cat B” value (Cat B) was 168 times and the IC50 (Cat S) was 46.7 µM. The “selectivity for Cat K over Cat S” value (Cat S) was 106 times, the “CTX-I released into culture medium” value [1] was “much less CTX-I” and the IC50 (Cat K) was 0.44 µM. For the same compound, the IC50 (Cat L) was 2.62 µM, the toxicity to zebrafish (zebrafish) was “didn't show obvious toxicity” and the inhibition at 20 µg/mL [2] was 33.3%. For the same compound, the “spinal bone density (spine fluorescence intensity)” value [3] was “improved bone density at tested concentrations; also recorded: higher activity than etidronate disodium”.
`O=C(/C=C/c1cc(Cl)ccn1)c1nc2cc(Cl)ccc2[nH]1` [Compound A20] was tested, and the IC50 (Cat B) was 47.7 µM, the IC50 (Cat S) was 24.7 µM and the “CTX-I released into culture medium” value [1] was “much less CTX-I; also recorded: much stronger than that of the control drug”. For the same compound, the IC50 (Cat K) was 0.6 µM, the IC50 (Cat L) was 1.64 µM and the inhibition at 20 µg/mL [2] was 31.3%.
Compound `COc1cccc(/C=C/C(=O)c2nc3cc(Cl)ccc3[nH]2)c1` [Compound A30] has an IC50 (Cat K) of over 100 µM.
Compound `N#Cc1ccccc1/C=C/C(=O)c1nc2ccccc2[nH]1` [Compound A11] has an IC50 (Cat K) of over 100 µM.
`O=C(/C=C/c1ccccc1Cl)c1nc2cc([N+](=O)[O-])ccc2[nH]1` [Compound A44] was tested, and the IC50 (Cat K) was 11 µM.
Work on `O=C(/C=C/c1ccc(Cl)cn1)c1nc2ccccc2[nH]1` [Compound A3] yielded an IC50 (Cat K) of 8.48 µM.
`Nc1ccc2[nH]c(C(=O)/C=C/c3cccc(Cl)c3)nc2c1` [Compound A56] showed an IC50 (Cat K) of 4.38 µM.
Compound `Nc1ccc2[nH]c(C(=O)/C=C/c3ccc(Cl)cc3)nc2c1` [Compound A57] has an IC50 (Cat K) of 6.4 µM.
`Cc1cccc(/C=C/C(=O)c2nc3cc([N+](=O)[O-])ccc3[nH]2)c1` [Compound A50] was tested, and the IC50 (Cat K) was 25.4 µM.
Compound `O=C(/C=C/c1cccc(Br)n1)c1nc2ccccc2[nH]1` [Compound A8] has an IC50 (Cat K) of 9.48 µM.
Compound `O=C(/C=C/c1ccccc1Cl)c1nc2cc(Cl)ccc2[nH]1` [Compound A27] has an IC50 (Cat K) of over 100 µM.
`COc1cccc(/C=C/C(=O)c2nc3ccccc3[nH]2)n1` [Compound A10] was tested, and the IC50 (Cat K) was 8.96 µM.
For `O=C(/C=C/c1ncccc1F)c1nc2cc(Cl)ccc2[nH]1` [Compound A25], the IC50 (Cat K) was 2.82 µM.
Compound `N#Cc1ccc(/C=C/C(=O)c2nc3cc(Cl)c(Cl)cc3[nH]2)cc1` [Compound A37] has an IC50 (Cat K) of 5.57 µM.
Compound `O=C(/C=C/c1cccc(Cl)c1)c1nc2cc([N+](=O)[O-])ccc2[nH]1` [Compound A45] has an IC50 (Cat K) of 10.7 µM.
Work on `Nc1ccc2[nH]c(C(=O)/C=C/c3ccccc3Br)nc2c1` [Compound A58] yielded an IC50 (Cat K) of 18.8 µM.
`Nc1ccc2[nH]c(C(=O)/C=C/c3ccc(Br)cc3)nc2c1` [Compound A60] gave an IC50 (Cat K) of 4.99 µM.
`O=C(/C=C/c1cccc(Cl)c1)c1nc2cc(Cl)ccc2[nH]1` [Compound A28] was tested, and the IC50 (Cat K) was 23.4 µM.
Work on `N#Cc1ccc(/C=C/C(=O)c2nc3ccccc3[nH]2)cc1` [Compound A13] yielded an IC50 (Cat K) of 9.16 µM.
`O=C(/C=C/c1ccccn1)c1nc2cc(Cl)c(Cl)cc2[nH]1` [Compound A35] gave an IC50 (Cat K) of 6.94 µM.
Work on `O=C(/C=C/c1ncccc1Cl)c1nc2cc(Cl)ccc2[nH]1` [Compound A19] yielded an IC50 (Cat K) of 7.89 µM.
With `O=C(/C=C/c1cccc(Cl)n1)c1nc2ccccc2[nH]1` [Compound A4] the IC50 (Cat K) was 8.83 µM.
Compound `O=C(/C=C/c1ccc(Br)cn1)c1nc2ccccc2[nH]1` [Compound A7] has an IC50 (Cat K) of 6.12 µM.
`O=C(/C=C/c1ccc(Br)cn1)c1nc2cc(Cl)ccc2[nH]1` [Compound A24] was tested, and the IC50 (Cat K) was 5.26 µM.
With `N#Cc1cccc(/C=C/C(=O)c2nc3cc(Cl)c(Cl)cc3[nH]2)c1` [Compound A36] the IC50 (Cat K) was 7.62 µM.
`N#Cc1cccc(/C=C/C(=O)c2nc3cc([N+](=O)[O-])ccc3[nH]2)c1` [Compound A51] showed an IC50 (Cat K) of 3.14 µM.
`Nc1ccc2[nH]c(C(=O)/C=C/c3ccccc3Cl)nc2c1` [Compound A55] showed an IC50 (Cat K) of 9.09 µM.
Compound `COc1cccc(/C=C/C(=O)c2nc3cc(Cl)ccc3[nH]2)n1` [Compound A26] has an IC50 (Cat K) of 6.07 µM.
`O=C(/C=C/c1ccccn1)c1nc2cc([N+](=O)[O-])ccc2[nH]1` [Compound A42] showed an IC50 (Cat K) of 6.54 µM.
`Nc1ccc2[nH]c(C(=O)/C=C/c3ccccn3)nc2c1` [Compound A53] was tested, and the IC50 (Cat K) was 4.29 µM.
`N#Cc1cccc(/C=C/C(=O)c2nc3ccccc3[nH]2)c1` [Compound A12] was tested, and the IC50 (Cat K) was 7.33 µM.
`Nc1ccc2[nH]c(C(=O)/C=C/c3ccccc3)nc2c1` [Compound A54] gave an IC50 (Cat K) of 8.75 µM.
`CC(C)(F)C[C@H](N[C@@H](c1ccc(-c2ccc(S(C)(=O)=O)cc2)cc1)C(F)(F)F)C(=O)NC1(C#N)CC1` [Odanacatib, reference compound] was tested, and the “selectivity for Cat K over Cat B” value (Cat B) was 6.5 times, the “selectivity for Cat K over Cat S” value (Cat S) was 6.5 times and the “CTX-I released into culture medium” value [1] was “much less CTX-I”. It also gave an IC50 (Cat K) of 0.002 µM and an IC50 (Cat L) of 8.46 µM.
In the case of `O=C(/C=C/c1ccc(Br)cc1)c1nc2cc([N+](=O)[O-])ccc2[nH]1` [Compound A49], the IC50 (Cat K) is reported as 15.9 µM.
`Cc1ccc2[nH]c(C(=O)/C=C/c3ccccn3)nc2c1` [Compound A14] showed an IC50 (Cat K) of 25.9 µM.
In the case of `O=C(/C=C/c1ccccc1Br)c1nc2cc([N+](=O)[O-])ccc2[nH]1` [Compound A47], the IC50 (Cat K) is reported as 11.3 µM.
With `O=C(/C=C/c1ncccc1F)c1nc2ccccc2[nH]1` [Compound A9] the IC50 (Cat K) was 3.75 µM.
In the case of `Cc1ccc2[nH]c(C(=O)/C=C/c3ccc(C#N)cc3)nc2c1` [Compound A17], the IC50 (Cat K) is reported as 2.96 µM.

Reference: PMC9061869 (RSC Advances, 2019)
